Test results as given in ChEMBL document CHEMBL1123437, “Isozyme-specific enzyme inhibitors. 12. C- and N-methylmethionines as substrates and inhibitors of methionine adenosyltransferases of normal and hepatoma rat tissues” (J Med Chem, 1986).
Values joined by “and” are separate entries in the source; they are usually repeats but may differ in a detail not shown here. Equal values may be shown once.

Legend:
[1] = target: T1, S-adenosylmethionine synthetase (MAT 1 and MAT 2) (Rattus norvegicus) (UniProt P13444+P18298); test: Compound (3 mM) was tested for the inhibition of conversion of [14C]methionine to [14C]-AdoMet by M-T (hepatoma tissue) of rat methionine adenosyltransferase; assay type: protein assay
Procedure, shortened: (§1)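 Radiometric [14C]Met→[14C]AdoMet assay with partially purified rat MAT (M-2 from kidney, 8.6 × 10^-6 units; M-T from Novikoff hepatoma, 7.9 × 10^-6 units). Derivative at 3 mM, 2 mM MgATP, pH 8.2 Tris/KCl/MgCl2/DTT buffer, 37 °C, 10 min. Acid-stopped; supernatant counted on phosphocellulose discs. No-ATP incubations served as controls.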

[2] = target: S-adenosylmethionine synthase isoform type-2 (Rattus norvegicus) (UniProt P18298); test: Compound (3 mM) was tested for the inhibition of conversion of [14C]methionine to [14C]AdoMet by rat Methionine adenosyltransferase II; procedure, shortened: as §1
Target sequence in this assay (P18298 whole entry, canonical isoform): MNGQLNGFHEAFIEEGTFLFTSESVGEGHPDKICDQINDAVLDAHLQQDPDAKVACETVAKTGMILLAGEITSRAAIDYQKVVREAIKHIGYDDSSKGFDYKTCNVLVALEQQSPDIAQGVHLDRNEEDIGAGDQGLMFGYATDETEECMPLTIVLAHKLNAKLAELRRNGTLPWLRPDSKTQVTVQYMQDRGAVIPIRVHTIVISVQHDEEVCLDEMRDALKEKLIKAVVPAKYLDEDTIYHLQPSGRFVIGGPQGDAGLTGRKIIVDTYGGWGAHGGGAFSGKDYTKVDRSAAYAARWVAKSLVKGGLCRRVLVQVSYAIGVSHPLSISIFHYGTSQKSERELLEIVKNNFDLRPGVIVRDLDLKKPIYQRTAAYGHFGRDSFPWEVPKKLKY

[3] = Ratio of relative Vmax of normal tissue (M-2) form of rat methionine Adenosyltransferase to that of KM of normal tissue(M-2)form of rat methionine Adenosyltransferase
Procedure, shortened: (§2)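 Kinetics with 0.4 mM [14C]ATP and 1.72 × 10^-6 units M-2 (kidney) or 1.58 × 10^-6 units M-T (hepatoma), 60 min, 37 °C, pH 8.2. Product resolved by paper electrophoresis and counted. KM and Vmax from linear double-reciprocal plots. Vmax expressed relative to L-Met = 100; reported as the relative Vmax/KM ratio.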

[4] = target: T1, S-adenosylmethionine synthetase (MAT 1 and MAT 2) (Rattus norvegicus); test: Substrate activity as rate of conversion of [C14]-ATP to [C14]-Adomet in relation to KM value of methionine with M-T of rat methionine adenosyltransferase; assay type: protein assay; procedure, shortened: as §2
[5] = target: S-adenosylmethionine synthase isoform type-2 (Rattus norvegicus) (UniProt P18298); test: Substrate activity of compound (4 mM) measured as the rate of conversion of [C14]-ATP to [C14]-Adomet in relation to KM value of methionine with rat Methionine adenosyltransferase II; procedure, shortened: as §2
Target sequence in this assay (P18298 whole entry, canonical isoform): as above

[6] = target: T1, S-adenosylmethionine synthetase (MAT 1 and MAT 2) (Rattus norvegicus); test: Substrate level that produces half the maximal velocity(M-2) of rat methionine adenosyltransferase; assay type: protein assay
Procedure, shortened: (§3)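 KM from linear double-reciprocal plots of velocity vs derivative concentration. Conditions: 0.4 mM [14C]ATP, 1.72 × 10^-6 units M-2 (rat kidney) or 1.58 × 10^-6 units M-T (Novikoff hepatoma), 60 min, 37 °C, Tris pH 8.2 with KCl/MgCl2/DTT. [14C]AdoMet derivative separated by paper electrophoresis and counted.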

[7] = target: T1, S-adenosylmethionine synthetase (MAT 1 and MAT 2) (Rattus norvegicus); test: Substrate level that produces half the maximal velocity(M-T) of rat methionine adenosyltransferase; assay type: protein assay; procedure, shortened: as §3
[8] = Ratio of Vmax of normal tissue (M-T) form of rat methionine Adenosyltransferase to that of KM of normal tissue(M-T)form of rat methionine Adenosyltransferase; procedure, shortened: as §2
[9] = target: S-adenosylmethionine synthase isoform type-2 (Rattus norvegicus) (UniProt P18298); test: Substrate activity of compound (4 mM) measured as the rate of conversion of [C14]-ATP to [C14]-Adomet in relation to KM value of methionine of rat Methionine adenosyltransferase II; procedure, shortened: as §2
Target sequence in this assay (P18298 whole entry, canonical isoform): as above

[10] = target: T1, S-adenosylmethionine synthetase (MAT 1 and MAT 2) (Rattus norvegicus); test: […](M-T) of rat methionine adenosyl transferase; assay type: protein assay; procedure, shortened: as §3
[11] = target: T1, S-adenosylmethionine synthetase (MAT 1 and MAT 2) (Rattus norvegicus); test: Substrate activity with […](M-Tform of rat methionine adenosyltransferase; assay type: protein assay; settings: concentration not given here
Procedure, shortened: (§4)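 Derivative at 4 mM with [14C]ATP and 1.6 × 10^-5 units rat MAT, 1 h at 37 °C. [14C]AdoMet derivative separated by paper electrophoresis (pH 5.0 acetate) and counted. Result given as cpm per 10 µL above a control lacking the derivative. At least twice control counts scored as substrate activity.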

[12] = target: S-adenosylmethionine synthase isoform type-2 (Rattus norvegicus) (UniProt P18298); test: Rate of conversion of [C14]-ATP to [C14]-Adomet in relation to KM value of methionine with Methionine adenosyltransferase II; procedure, shortened: as §2
Target sequence in this assay (P18298 whole entry, canonical isoform): as above

[13] = target: T1, S-adenosylmethionine synthetase (MAT 1 and MAT 2) (Rattus norvegicus); test: Rate of conversion of [C14]-ATP to [C14]-Adomet in relation to KM value of methionine with methionine adenosyltransferase; assay type: protein assay; procedure, shortened: as §2
[14] = target: S-adenosylmethionine synthase isoform type-2 (Rattus norvegicus) (UniProt P18298); test: (§5) Substrate activity with rat Methionine adenosyltransferase II; settings: concentration not given here; procedure, shortened: as §4
Target sequence in this assay (P18298 whole entry, canonical isoform): as above

[15] = target: T1, S-adenosylmethionine synthetase (MAT 1 and MAT 2) (Rattus norvegicus); test: Compound (3 mM) was tested for the inhibition of conversion of [14C]methionine to [14C]AdoMet by M-T (hepatoma tissue) of methionine adenosyltransferase; assay type: protein assay; procedure, shortened: as §1
[16] = target: T1, S-adenosylmethionine synthetase (MAT 1 and MAT 2) (Rattus norvegicus); test: Substrate level that produces half the maximal velocity(M-2) of rat methionine adenosyl transferase; assay type: protein assay; procedure, shortened: as §3
[17] = target: S-adenosylmethionine synthase isoform type-2 (Rattus norvegicus) (UniProt P18298); test: Compound (3 mM) was tested for the inhibition of conversion of [14C]methionine to [14C]AdoMet by M-2 (normal tissue) of rat methionine Adenosyltransferase; procedure, shortened: as §1
Target sequence in this assay (P18298 whole entry, canonical isoform): as above

[18] = target: S-adenosylmethionine synthase isoform type-2 (Rattus norvegicus) (UniProt P18298); test: Substrate activity of compound (4 mM) measured as the rate of conversion of [C14]-ATP to [C14]-Adomet in relation to KM value of methionine rat Methionine adenosyltransferase II; procedure, shortened: as §2
CSC[C@@H](C)C(N)C(=O)O = test: (§6) Substrate activity with […] (M-T) form of rat methionine adenosyltransferase; assay type: protein assay
CSCC[C@](C)(N)C(=O)O = test: as §6; assay type: protein assay
CSCC(C)C(N)C(=O)O [19] = test: (§7) Substrate activity with […] form of rat methionine Adenosyltransferase; assay type: protein assay
CSCC[C@H](N)C(=O)O [20] = test: as §7; assay type: protein assay
[21] = target: T1, S-adenosylmethionine synthetase (MAT 1 and MAT 2) (Rattus norvegicus); test: Substrate activity of compound (4 mM) measured as the rate of conversion of [C14]-ATP to [C14]-Adomet in relation to KM value of methionine with M-T of rat MAT; assay type: protein assay; procedure, shortened: as §2
[22] = target: T1, S-adenosylmethionine synthetase (MAT 1 and MAT 2) (Rattus norvegicus); test: Compound (3 mM) was tested for the inhibition of conversion of [14C]methionine to [14C]-AdoMet by M-T (hepatoma tissue) of rat methionine Adenosyltransferase; assay type: protein assay; procedure, shortened: as §1
[23] = system: CS[C@H](C)C[C@H](N)C(=O)O; test: as §5
CSCC(C)C(N)C(=O)O [24] = test: as §5
CSC(C)C[C@@H](N)C(=O)O = test: as §5
CSCC[C@H](N)C(=O)O [25] = test: as §5
[26] = target: S-adenosylmethionine synthase isoform type-2 (Rattus norvegicus) (UniProt P18298); test: Substrate activity with normal tissue form of rat Methionine adenosyltransferase II
Target sequence in this assay (P18298 whole entry, looked up, canonical isoform): as the sequence (P18298 whole entry, canonical isoform) above

Sequence of S-adenosylmethionine synthetase (MAT 1 and MAT 2) (Rattus norvegicus) (from UniProt P13444+P18298) (P18298 whole entry, looked up): as the sequence (P18298 whole entry, canonical isoform) above
Sequence of S-adenosylmethionine synthetase (MAT 1 and MAT 2) (Rattus norvegicus) (from UniProt P13444+P18298) (P13444 whole entry, looked up): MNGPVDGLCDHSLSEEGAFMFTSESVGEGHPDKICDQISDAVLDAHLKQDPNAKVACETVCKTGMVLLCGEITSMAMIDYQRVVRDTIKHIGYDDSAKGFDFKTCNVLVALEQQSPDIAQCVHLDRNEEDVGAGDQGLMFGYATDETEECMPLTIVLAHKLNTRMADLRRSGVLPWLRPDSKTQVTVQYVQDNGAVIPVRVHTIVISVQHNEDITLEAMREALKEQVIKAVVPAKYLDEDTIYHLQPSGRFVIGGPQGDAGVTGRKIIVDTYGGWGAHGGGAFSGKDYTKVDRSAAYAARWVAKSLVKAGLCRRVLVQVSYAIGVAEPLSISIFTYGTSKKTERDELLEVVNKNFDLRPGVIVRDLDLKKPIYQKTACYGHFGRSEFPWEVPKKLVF
Sequence of S-adenosylmethionine synthase isoform type-2 (Rattus norvegicus), P18298 (P18298 whole entry, canonical isoform): as the sequence (P18298 whole entry, canonical isoform) above

| Compound | inhibition [1] [%] | inhibition [2] [%] | Ratio [3] | Substrate activity [4] [c.p.m.] | Substrate activity [5] [c.p.m.] | also measured |
| --- | --- | --- | --- | --- | --- | --- |
| CS[C@H](C)C[C@H](N)C(=O)O | 15 | 24 | 1.9 | 731 | 506 | Relative Vmax [6]: 27 |
| CSC[C@@H](C)C(N)C(=O)O (stereo partly drawn) | 8.7 | 15 | – | 348 | – | Relative Vmax [7]: 37; Ratio [8]: 1.8; Substrate activity [9]: 38 c.p.m. |
| CNCCC(N)C(=O)O (stereo not drawn) | – | – | – | – | – | inhibition [11]: 0%; Substrate activity [12]: 37 cpm; Substrate activity [13]: 33 cpm; inhibition [14]: 6.6% |
| CSC(C)C[C@@H](N)C(=O)O (stereo partly drawn) | 24 | 29 | 2.6 | 272 | 624 | Relative Vmax [6]: 26 |
| CSC[C@@H](C)[C@@H](N)C(=O)O | 15 | 21 | 0.9 | 381 | 333 | Relative Vmax [16]: 26 |
| CSCC[C@](C)(N)C(=O)O | 11 | 15 | – | 241 | – | Relative Vmax [7]: 27; Ratio [8]: 1.3; Substrate activity [18]: 49 c.p.m. |
| S-adenosylmethionine synthetase (MAT 1 and MAT 2) (Rattus norvegicus) (from UniProt P13444+P18298) | – | – | – | – | – | Km (CSC[C@@H](C)C(N)C(=O)O): 20 mM; Km (CSCC[C@](C)(N)C(=O)O): 21 mM; Km (CSCC(C)C(N)C(=O)O [19]): 1.4 mM; Km (CSCC[C@H](N)C(=O)O [20]): 0.0156 mM |
| S-adenosylmethionine synthase isoform type-2 (Rattus norvegicus), P18298 | – | – | – | – | – | Km [23]: 14 mM; Km (CSCC(C)C(N)C(=O)O [24]): 6.1 mM; Km (CSC(C)C[C@@H](N)C(=O)O): 10 mM; Km (CSCC[C@H](N)C(=O)O [25]): 0.005 mM; Km [26]: 29 mM |
| CSC[C@@H](C)[C@H](N)C(=O)O | 6.6 | 17 | – | 191 | -10 | – |

Continued, in another order:

| inhibition [1] [%] | inhibition [2] [%] | Ratio [3] | Substrate activity [4] [c.p.m.] | Substrate activity [5] [c.p.m.] | Compound | also measured |
| --- | --- | --- | --- | --- | --- | --- |
| – | – | 20000 | – | – | CSCC[C@H](N)C(=O)O | Ratio [8]: 6400; Relative Vmax [10]: 100 |
| – | 0 | – | 13 | -15 | CCCCN[C@@H](CCSC)C(=O)O | inhibition [15]: 0% |
| – | – | – | 40 | 41 | CSCC[C@@](C)(N)C(=O)O | inhibition [17]: 4.8%; inhibition [15]: 3.7% |
| 0 | 2.9 | – | 36 | -9 | CN[C@@H](CCSC)C(=O)O | – |
| 14 | – | – | 173 | 30 | CS[C@@H](C)C[C@@H](N)C(=O)O | inhibition [17]: 9.7% |
| – | – | 4.4 | – | 838 | CSCC(C)C(N)C(=O)O (stereo not drawn) | Ratio [8]: 8.6; Substrate activity [21]: 701 c.p.m.; inhibition [17]: 68%; Relative Vmax [10]: 27 and 12; inhibition [22]: 65% |
